Like-named read-outs stand apart in the source and are kept apart here.
Experiments:
[1] = Phase 1 safety evaluation; assay type: in vivo, human; conditions: for tolerability: Chinese patients with r/r B cell NHL, 40-80 mg BID
Method in brief: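 3 + 3 escalation of oral test compound, 40, 60 or 80 mg BID 4 h apart, 7 days on and 7 off, after a single dose on D-3. Investigators graded AEs at every visit per CTCAE v5.0. DLT was assessed over cycle 1 and covered grade 4 cytopenias, febrile or bleeding grade ≥3 cytopenias, and grade ≥3 non-hematological toxicity. Safety set: ≥1 dose and ≥1 safety evaluation.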

[2] = system: Relapsed/Refractory Lymphoma; conditions: cited from earlier work
[3] = system: r/r B cell NHL or chronic lymphocytic leukemia; conditions: cited from earlier work
r/r B cell NHL = assay: Phase 1 efficacy; assay type: in vivo, human
[4] = PCYC-0403, r/r FL patients (n = 14)

CN(C)Cc1c(C(=O)NCCOc2ccc(C(=O)NO)cc2)oc2ccccc12 [abexinostat, Abexinostat]
TEAE: Hypertriglyceridemia ([1]; 80 mg BID (n = 4), ≥ Grade 3): 2 (50.0) n (%) | Dose reduction due to TEAEs ([1]; 80 mg BID group, QTc interval prolongation): one patient | recommended phase 2 dose (RP2D) ([1]; 7 days on, 7 days off, oral): 80 mg BID | tolerability [1]: well-tolerated | tolerability ([1]; listed as Abexinostat): favorable tolerability | TEAE: Abnormal ST segment on electrocardiogram ([1]; Total (n = 11), Any grade): 3 (27.3) n (%) | TEAE: Abnormal T-wave on electrocardiogram ([1]; Total (n = 11), Any grade): 4 (36.4) n (%) | TEAE: Anemia ([1]; Total (n = 11), Any grade): 4 (36.4) n (%) | TEAE: Any TEAEs ([1]; Total (n = 11), Any grade): 11 (100) n (%) | TEAE: Diarrhea ([1]; Total (n = 11), Any grade): 4 (36.4) n (%) | TEAE: Elevated low-density lipoprotein ([1]; Total (n = 11), Any grade): 3 (27.3) n (%) | TEAE: Elevated α-hydroxybutyrate dehydrogenase ([1]; Total (n = 11), Any grade): 3 (27.3) n (%) | TEAE: Fatigue ([1]; Total (n = 11), Any grade): 4 (36.4) n (%) | TEAE: Hypercholesterolemia ([1]; Total (n = 11), Any grade): 3 (27.3) n (%) | TEAE: Hyperglycemia ([1]; Total (n = 11), Any grade): 3 (27.3) n (%) | TEAE: Hypertriglyceridemia ([1]; Total (n = 11), Any grade): 6 (54.5) n (%) | TEAE: Hyperuricemia ([1]; Total (n = 11), Any grade): 3 (27.3) n (%) | TEAE: Hypoalbuminemia ([1]; Total (n = 11), Any grade): 5 (45.5) n (%) | TEAE: Hypoproteinemia ([1]; Total (n = 11), Any grade): 5 (45.5) n (%) | TEAE: Leukopenia ([1]; Total (n = 11), Any grade): 4 (36.4) n (%) | TEAE: Lymphopenia ([1]; Total (n = 11), Any grade): 3 (27.3) n (%) | TEAE: Nausea ([1]; Total (n = 11), Any grade): 3 (27.3) n (%) | TEAE: Neutropenia ([1]; Total (n = 11), Any grade): 5 (45.5) n (%) | TEAE: Thrombocytopenia ([1]; Total (n = 11), Any grade): 5 (45.5) n (%) | TEAE: Urinary white blood cell positivity ([1]; Total (n = 11), Any grade): 3 (27.3) n (%) | TEAE: Any TEAEs ([1]; Total (n = 11), ≥ Grade 3): 5 (45.5) n (%) | TEAE: Hyperglycemia ([1]; Total (n = 11), ≥ Grade 3): 1 (9.1) n (%) | TEAE: Hypertriglyceridemia ([1]; Total (n = 11), ≥ Grade 3): 3 (27.3) n (%) | TEAE: Thrombocytopenia ([1]; Total (n = 11), ≥ Grade 3): 2 (18.2) n (%) | dose limiting toxicity (DLT) ([1]; dose escalation 40, 60, 80 mg BID, assessed after cycle 1): No DLT | ≥ grade 3 thrombocytopenia ([1]; safety set, all doses, 2/11 (abstract: grade 3)): 18.2% | ≥ grade 3 hypertriglyceridemia ([1]; safety set, all doses, 3/11 (abstract: grade 3)): 27.3% | any grade TEAE: abnormal T wave on electrocardiogram ([1]; safety set, all doses, 4/11): 36.4% | any grade TEAE: anemia ([1]; safety set, all doses, 4/11): 36.4% | any grade TEAE: diarrhea ([1]; safety set, all doses, 4/11): 36.4% | any grade TEAE: fatigue ([1]; safety set, all doses, 4/11): 36.4% | any grade TEAE: leukopenia ([1]; safety set, all doses, 4/11): 36.4% | any grade TEAE: hypoalbuminemia ([1]; safety set, all doses, 5/11): 45.5% | any grade TEAE: hypoproteinemia ([1]; safety set, all doses, 5/11): 45.5% | any grade TEAE: neutropenia ([1]; safety set, all doses, 5/11): 45.5% | any grade TEAE: thrombocytopenia ([1]; safety set, all doses, 5/11): 45.5% | any grade TEAE: hypertriglyceridemia ([1]; safety set, all doses, 6/11): 54.5% | grade of most TEAEs ([1]; safety set, n = 11): grade 1 or 2 | ORR ([2]; PCYC-0403, mantle cell lymphoma, 3/11): 27.3% | median PFS ([2]; PCYC-0403, mantle cell lymphoma): 3.9 months | CR, patients [2, 4]: 1 | PR, patients [2, 4]: 8 | ORR ([2]; PCYC-0403, r/r FL patients, 9/14): 64.3% | DCR ([2]; PCYC-0403, r/r FL patients, 12/14): 85.7% | median PFS ([2]; PCYC-0403, r/r FL patients): 20.5 months | median OS ([3]; PCYC-0401, DLBCL): 10.2 months | median PFS ([3]; PCYC-0401, DLBCL): 2.8 months | median OS ([3]; PCYC-0401, FL): not reached | median PFS ([3]; PCYC-0401, FL): 10.2 months | ORR ([3]; PCYC-0401, patients with DLBCL, 5/16): 31% | ORR ([3]; PCYC-0401, patients with FL, 9/16): 56% | 12-month PFS rate (r/r B cell NHL; FAS): 30.0% | 30-month PFS rate (r/r B cell NHL; FAS): 20.0% | 39-month OS rate (r/r B cell NHL; FAS): 64.8% | duration of response (DoR) (r/r B cell NHL; FAS): not reached | median overall survival (OS) (r/r B cell NHL; FAS): not reached | median progression-free survival (PFS) (r/r B cell NHL; FAS): 5.01 months | objective response rate (ORR) (r/r B cell NHL; FAS, 4/10, all doses): 40.0% | disease control rate (DCR) (r/r B cell NHL; FAS, 6/10): 60% | PFS of the patient who achieved CR (r/r B cell NHL; Patient 2, DLBCL, 40 mg BID, still on treatment): over 30 months | patients still alive (r/r B cell NHL; at data cutoff November 30, 2023): Seven patients | median DoR (r/r B cell NHL; patients with FL): 7.82 months | median PFS (r/r B cell NHL; patients with FL): 8.38 months | ORR (r/r B cell NHL; patients with FL, 3/6): 50% | DCR (r/r B cell NHL; patients with FL, 5/6): 83.3% | DCR (r/r B cell NHL; r/r DLBCL patients, 1/4): 25% | ORR (r/r B cell NHL; r/r DLBCL patients, 1/4): 25%
